From ChEMBL document CHEMBL4330076, “Quinazolin-2,4-dione-Based Hydroxamic Acids as Selective Histone Deacetylase-6 Inhibitors for Treatment of Non-Small Cell Lung Cancer” (J Med Chem, 2019)

What was measured:
[1] = test system: A549; test: Cytotoxicity against human A549 cells after 72 hrs by MTT assay; format: functional, cell-based; settings: A549, 72 h
In short: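 Human A549 lung cancer cells exposed to serial dilutions of inhibitor at 37 °C for 72 h. Cytotoxicity expressed as IC50.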

[2] = target: T1, Protein deacetylase HDAC6 (Homo sapiens, UniProt Q9UBN7); test: Inhibition of human full-length recombinant HDAC6 expressed in baculovirus infected Sf9 insect cells using Boc-Lys (Ac)-AMC as substrate preincubated for 10 mins followed by substrate addition and measured after 30 mins by fluorescence assay
T1 sequence (Q9UBN7 whole entry): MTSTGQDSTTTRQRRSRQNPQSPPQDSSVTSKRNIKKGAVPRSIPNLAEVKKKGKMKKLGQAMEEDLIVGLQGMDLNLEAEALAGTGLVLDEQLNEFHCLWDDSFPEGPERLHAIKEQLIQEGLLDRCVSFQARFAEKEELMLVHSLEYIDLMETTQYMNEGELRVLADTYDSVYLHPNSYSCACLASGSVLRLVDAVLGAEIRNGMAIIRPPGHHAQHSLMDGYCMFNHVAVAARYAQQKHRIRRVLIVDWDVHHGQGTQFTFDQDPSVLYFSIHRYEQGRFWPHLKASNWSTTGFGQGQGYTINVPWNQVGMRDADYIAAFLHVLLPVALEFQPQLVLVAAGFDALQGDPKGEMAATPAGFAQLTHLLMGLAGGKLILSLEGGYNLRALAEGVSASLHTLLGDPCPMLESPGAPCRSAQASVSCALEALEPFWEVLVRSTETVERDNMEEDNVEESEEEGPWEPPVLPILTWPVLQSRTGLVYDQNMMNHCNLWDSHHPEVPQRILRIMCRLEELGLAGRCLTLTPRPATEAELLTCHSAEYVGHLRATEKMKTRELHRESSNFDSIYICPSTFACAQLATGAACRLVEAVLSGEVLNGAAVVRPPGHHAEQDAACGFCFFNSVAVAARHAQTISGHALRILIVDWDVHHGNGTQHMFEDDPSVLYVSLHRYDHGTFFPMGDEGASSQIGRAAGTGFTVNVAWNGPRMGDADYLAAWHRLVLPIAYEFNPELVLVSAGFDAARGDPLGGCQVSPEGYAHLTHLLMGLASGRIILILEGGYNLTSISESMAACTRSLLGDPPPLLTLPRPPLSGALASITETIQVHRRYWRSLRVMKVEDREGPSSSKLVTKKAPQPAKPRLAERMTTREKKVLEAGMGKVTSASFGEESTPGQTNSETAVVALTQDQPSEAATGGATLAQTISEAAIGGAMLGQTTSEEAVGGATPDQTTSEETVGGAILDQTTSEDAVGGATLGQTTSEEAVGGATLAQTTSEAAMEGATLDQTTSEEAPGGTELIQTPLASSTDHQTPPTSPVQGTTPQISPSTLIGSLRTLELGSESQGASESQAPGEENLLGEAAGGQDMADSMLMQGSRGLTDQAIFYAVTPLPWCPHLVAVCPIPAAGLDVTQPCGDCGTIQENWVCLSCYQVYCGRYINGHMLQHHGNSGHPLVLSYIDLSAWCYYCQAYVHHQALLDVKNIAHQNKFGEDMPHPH

[3] = target: T1, Protein deacetylase HDAC6; test: Inhibition of human full-length recombinant HDAC6 expressed in baculovirus infected Sf9 insect cells using fluorogenic peptide RHKKAc as substrate after 2 hrs
[4] = target: T1, Protein deacetylase HDAC6; test: Inhibition of human HDAC6 CD2 expressed in Escherichia coli BL21 (RIL) using Boc-Lys (Ac)-AMC as substrate preincubated for 10 mins followed by substrate addition and measured after 30 mins by fluorescence assay
[5] = AUC (0 to 24 hrs) in C57BL/6 mouse lung at 40 mg/kg, po administered via gavage by LC-MS/MS analysis; format: ADME, organism-based; parameters: time < 24 hr, dose 40 mg/kg, route oral; settings: in vivo
[6] = AUC (0 to 24 hrs) in C57BL/6 mouse kidney at 40 mg/kg, po administered via gavage by LC-MS/MS analysis; format: ADME, organism-based; parameters: time < 24 hr, dose 40 mg/kg, route oral; settings: in vivo
[7] = AUC (0 to 24 hrs) in C57BL/6 mouse plasma at 40 mg/kg, po administered via gavage by LC-MS/MS analysis; format: ADME, organism-based; parameters: time < 24 hr, dose 40 mg/kg, route oral; settings: in vivo
[8] = AUC (0 to 24 hrs) in C57BL/6 mouse liver at 40 mg/kg, po administered via gavage by LC-MS/MS analysis; format: ADME, organism-based; parameters: dose 40 mg/kg, time < 24 hr, route oral; settings: in vivo
[9] = target: Histone deacetylase 1 (Homo sapiens, UniProt Q13547); test: Inhibition of human full-length recombinant HDAC1 expressed in baculovirus infected Sf9 insect cells using fluorogenic peptide RHKKAc as substrate after 2 hrs
Histone deacetylase 1, sequence (Q13547 whole entry): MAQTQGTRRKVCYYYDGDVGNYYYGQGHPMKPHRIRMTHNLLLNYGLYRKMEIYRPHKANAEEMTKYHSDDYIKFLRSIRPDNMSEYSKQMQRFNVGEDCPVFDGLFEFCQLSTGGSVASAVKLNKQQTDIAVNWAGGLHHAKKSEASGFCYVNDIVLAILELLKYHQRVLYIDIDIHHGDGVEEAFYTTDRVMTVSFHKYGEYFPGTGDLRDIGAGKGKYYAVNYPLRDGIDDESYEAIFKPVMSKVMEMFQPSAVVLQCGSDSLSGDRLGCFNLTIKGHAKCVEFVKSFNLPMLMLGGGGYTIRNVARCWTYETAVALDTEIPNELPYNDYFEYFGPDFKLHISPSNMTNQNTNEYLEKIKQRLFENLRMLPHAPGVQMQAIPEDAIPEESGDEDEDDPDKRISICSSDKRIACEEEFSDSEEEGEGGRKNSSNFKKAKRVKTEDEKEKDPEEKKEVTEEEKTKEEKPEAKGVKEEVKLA
In short: (§1)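 Run by an outside contract lab. IC50 was obtained from 10-point dose-response curves using threefold serial dilutions of compound from the top concentration.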

[10] = target: T2, Histone deacetylase 11 (Homo sapiens, UniProt Q96DB2); test: Inhibition of human full-length recombinant HDAC11 expressed in baculovirus infected Sf9 insect cells using fluorogenic peptide RHKKAc as substrate after 2 hrs; in short: as §1
T2 sequence (Q96DB2 whole entry): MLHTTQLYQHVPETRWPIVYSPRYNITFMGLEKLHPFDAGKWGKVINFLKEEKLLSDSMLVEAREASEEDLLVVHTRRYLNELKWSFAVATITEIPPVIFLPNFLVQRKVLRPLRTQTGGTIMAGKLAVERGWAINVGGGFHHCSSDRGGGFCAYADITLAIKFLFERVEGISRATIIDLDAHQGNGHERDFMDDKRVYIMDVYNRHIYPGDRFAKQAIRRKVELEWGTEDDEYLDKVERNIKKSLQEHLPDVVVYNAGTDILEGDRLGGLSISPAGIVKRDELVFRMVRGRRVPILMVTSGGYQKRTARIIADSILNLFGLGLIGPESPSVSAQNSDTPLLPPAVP

[11] = target: T3, Histone deacetylase 8 (Homo sapiens, UniProt Q9BY41); test: Inhibition of human full-length recombinant HDAC8 expressed in baculovirus infected Sf9 insect cells using fluorogenic peptide RHKAcKAc as substrate after 2 hrs
T3 sequence (Q9BY41 whole entry): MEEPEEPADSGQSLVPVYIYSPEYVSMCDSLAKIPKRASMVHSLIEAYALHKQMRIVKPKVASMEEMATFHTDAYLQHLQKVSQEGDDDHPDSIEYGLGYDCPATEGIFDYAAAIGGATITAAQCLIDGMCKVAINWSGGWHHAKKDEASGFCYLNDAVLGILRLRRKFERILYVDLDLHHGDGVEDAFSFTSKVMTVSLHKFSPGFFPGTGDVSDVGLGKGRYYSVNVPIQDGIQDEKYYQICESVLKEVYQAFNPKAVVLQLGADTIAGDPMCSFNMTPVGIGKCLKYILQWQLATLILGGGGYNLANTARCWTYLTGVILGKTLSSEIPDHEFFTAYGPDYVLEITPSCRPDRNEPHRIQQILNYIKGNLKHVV

[12] = test system: A549; test: Induction of apoptosis in human A549 cells assessed as necrotic cells at 10 uM after 24 hrs by Annexin V/propidium iodide staining-based flow cytometric analysis (reference value: 1.1%); format: functional
[13] = test system: Lewis lung carcinoma cell line; test: Induction of apoptosis in mouse LL/2 cells assessed as early apoptotic cells at 10 uM after 24 hrs by Annexin V/propidium iodide staining-based flow cytometric analysis (reference value: 1.8%); format: functional
[14] = test system: Lewis lung carcinoma cell line; test: Cytotoxicity against mouse LL/2 cells after 72 hrs by MTT assay; format: functional, cell-based
[15] = test system: Lewis lung carcinoma cell line; test: Induction of apoptosis in mouse LL/2 cells assessed as necrotic cells at 10 uM after 24 hrs by Annexin V/propidium iodide staining-based flow cytometric analysis (reference value: 7.3%); format: functional
[16] = test system: Lewis lung carcinoma cell line; test: Induction of apoptosis in mouse LL/2 cells assessed as late apoptotic cells at 10 uM after 24 hrs by Annexin V/propidium iodide staining-based flow cytometric analysis (reference value: 8.7%); format: functional
[17] = test system: A549; test: Induction of apoptosis in human A549 cells assessed as late apoptotic cells at 10 uM after 24 hrs by Annexin V/propidium iodide staining-based flow cytometric analysis (reference value: 1.6%); format: functional
[18] = test system: Lewis lung carcinoma cell line; test: Cytotoxicity against mouse LL/2 cells at 10 uM after 72 hrs by MTT assay relative to control; format: functional; settings: in the assay text read “at 10 nM” for “at 10 uM”
In short: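 Mouse LL/2 cells treated with inhibitor alone or combined with paclitaxel for 3 days. Viability measured by MTT assay relative to untreated control.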

[19] = test system: Lewis lung carcinoma cell line; test: Induction of apoptosis in mouse LL/2 cells assessed as viable cells at 10 uM after 24 hrs by Annexin V/propidium iodide staining-based flow cytometric analysis (reference value: 82.3%); format: functional; settings: read-out: Activity
[20] = test system: A549; test: Induction of apoptosis in human A549 cells assessed as early apoptotic cells at 10 uM after 24 hrs by Annexin V/propidium iodide staining-based flow cytometric analysis (reference value: 1.2%); format: functional
[21] = test system: A549; test: Induction of apoptosis in human A549 cells assessed as viable cells at 10 uM after 24 hrs by Annexin V/propidium iodide staining-based flow cytometric analysis (reference value: 96.2%); format: functional; settings: A549, 24 h, read-out: Activity
[22] = test system: Lewis lung carcinoma cell line; test: Induction of alpha tubulin acetylation in mouse LL/2 cells at 10 uM after 24 hrs by Western blot analysis relative to control; format: functional

Compound | IC50 [1] [µM] | IC50 [3] [µM] | IC50 [9] [µM] | IC50 [10] [µM] | other results
COc1ccccc1CCn1c(=O)c2ccccc2n(Cc2ccc(C(=O)NO)cc2)c1=O | 11.8 | 0.012 | – | – | Ki [2]: 0.0021 µM; Ki [4]: 0.0026 µM
O=C(CCCCCCNC(=O)c1cnc(N(c2ccccc2)c2ccccc2)nc1)NO [RICOLINOSTAT] | 7.7 | – | – | – | AUC [5]: 622 ng·h/g; AUC [6]: 2493 ng·h/g; AUC [7]: 308 ng·h/g; AUC [8]: 1442 ng·h/g
O=C(CCCCCCC(=O)Nc1ccccc1)NO [VORINOSTAT] | 2.24 | – | – | – | –
O=C(NO)c1ccc(Cn2c(=O)n(CCc3ccccc3)c(=O)c3ccccc32)s1 | 13.5 | 0.02 | 22.9 | 19.8 | IC50 [11]: 0.097 µM
O=C(NO)c1ccc(Cn2c(=O)n(CCc3ccccc3)c(=O)c3ccc(Cl)cc32)cc1 | – | 0.022 | – | – | –
O=C(NO)c1ccc(Cn2c(=O)n(CCc3ccccc3)c(=O)c3cccnc32)cc1 | 2.84 | 0.029 | – | – | Ki [2]: 0.00389 µM; Ki [4]: 0.0045 µM
O=C(NO)c1ccc(Cn2c(=O)n(CCc3ccccc3)c(=O)c3cc(F)ccc32)cc1 | 12.2 | – | – | – | –
O=C(NO)c1ccc(Cn2c(=O)n(CCc3ccc(F)cc3)c(=O)c3ccccc32)cc1 | 3.65 | – | – | – | –
O=C(NO)c1ccc(Cn2c(=O)n(CCc3ccccc3)c(=O)c3ccc(F)cc32)cc1 | 3.92 | – | – | – | –
CC(=O)O[C@H]1C(=O)[C@@]2(C)[C@H]([C@H](OC(=O)c3ccccc3)[C@]3(O)C[C@H](OC(=O)[C@H](O)[C@@H](NC(=O)c4ccccc4)c4ccccc4)C(C)=C1C3(C)C)[C@]1(OC(C)=O)CO[C@@H]1C[C@@H]2O [PACLITAXEL] | – | – | – | – | Activity [12]: 1%; Activity [13]: 4%; IC50 [14]: 0.01 µM; Activity [15]: 6.9%; Activity [16]: 15.9%; Activity [17]: 1.2%; Activity [18]: 20%; viability at 10 µM [19]: 73.4%; Activity [20]: 2.9%; viability at 10 µM [21]: 94.9%; fold change (FC) [22]: 7.28
O=C(NO)c1cc(Cn2c(=O)n(CCc3ccccc3)c(=O)c3ccccc32)cs1 | – | – | > 10 | > 10 | –
O=C(NO)c1ccc(Cn2c(=O)n(CCc3ccccc3)c(=O)c3ccc(O)cc32)cc1 | – | 0.032 | – | – | –
O=C(NO)c1cccc(Cn2c(=O)n(CCc3ccccc3)c(=O)c3ccccc32)c1 | – | 4.63 | > 10 | > 10 | –
COc1ccc(CCn2c(=O)c3ccccc3n(Cc3ccc(C(=O)NO)cc3)c2=O)cc1 | – | 0.02 | 7.37 | 13.8 | IC50 [11]: 1.15 µM
O=C(NO)c1ccc(Cn2c(=O)n(CCc3ccc(O)cc3)c(=O)c3ccccc32)cc1 | – | 0.005 | 9.08 | 11.3 | IC50 [11]: 0.845 µM
O=C(NO)c1ccc(Cn2c(=O)n(CCc3cccc(C(F)(F)F)c3)c(=O)c3ccccc32)cc1 | 6.03 | 0.024 | 12.7 | – | IC50 [11]: 1.76 µM
